# KCNK3 inh: human KCNK3 channel inhibitors, primary screen, CHO cells, FluxOR thallium flux, B-score | B-score at 10 µM | actives 0.84% (n = 340,000) | AID 602410, 2012 | FluxOR fluorescence; active compounds read low | Potassium channel subfamily K member 3 (Homo sapiens), O14649;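 active = B-score under library mean minus 4 SD, starting fluorescence ratio at most library mean plus 5 SD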;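 note: more negative B-score means stronger inhibition of thallium flux through KCNK3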
# KCNQ1 pot: potentiators or activators of KCNQ1 channel, primary screen, cell-based, thallium flux, high-throughput; Potassium voltage-gated channel subfamily KQT member 1 (Homo sapiens), P51787; CHO-K1 KCNQ1, thallium flux FluxOR fluorescence; active compounds read high; B-score at 10 µM; actives 0.35% (n = 310,000); AID 2648, 2010;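 active = fluorescence ratio B-score, a plate-corrected score, at least three library SD, with initial intensity B-score within 5 SD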
#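 Assay system: CHO-K1 cells stably expressing KCNQ1. Medium: assay buffer for compound exposure, DMSO matched across wells. Timing: 37 °C overnight plating, 90-min dark dye load, 20-min compound pretreatment. Signal: kinetic FluxOR fluorescence, 10 s baseline plus 110 s post-stimulus.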
# hERG rescue: hERG rescue from dofetilide block, primary screen, cell-based, CHO-hERG, FluxOR thallium flux, dofetilide IC70; dofetilide IC70 present; actives 0.51% (n = 310,000); Voltage-gated inwardly rectifying potassium channel KCNH2 (Homo sapiens), Q12809; activation (rescue from dofetilide block), less the hit threshold, % at 10 µM;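 active = activation above the mean of controls blocked by dofetilide plus 5 SD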;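 note: thallium influx through hERG after potassium depolarization seen as dye fluorescence rise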
# KCNQ1 block: inhibitors of human KCNQ1 channel, primary screen, cell-based, thallium flux, high-throughput. Potassium voltage-gated channel subfamily KQT member 1 (Homo sapiens), P51787. CHO-K1 KCNQ1, FluxOR thallium flux fluorescence; active compounds read high. B-score at 10 µM. actives 1.3% (n = 310,000). AID 2642, 2010;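 active = compounds whose thallium flux B-score, printed positive for inhibition, exceeds three library SD while starting fluorescence stays within three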;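 note: channel opened by potassium depolarization with thallium stimulus after 20 min compound exposure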
# KCNK9 inh: KCNK9 potassium channel inhibitors, primary screen, HEK293 cells, thallium flux; Potassium channel subfamily K member 9 (Homo sapiens), Q9NPC2; FluxOR thallium flux fluorescence; active compounds read low; B-score at 10 µM; actives 1.2% (n = 310,000); AID 488922, 2010;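 active = ratio B-score over 3 SD below the library mean, with starting fluorescence within 5 SD of its mean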;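 note: negative B-score means less thallium flux so channel inhibition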
# Kir21 inh: inhibitors of mouse Kir2.1 inward-rectifier potassium channel; Inward rectifier potassium channel 2 (Mus musculus), P35561; HEK293-Kir2.1, FluxOR thallium flux fluorescence; active compounds read low; B-score at 10 µM; actives 0.85% (n = 310,000); AID 1672, 2009;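 active = fluorescence ratio B-score at or below minus 3 SD of library scores, with starting-brightness B-score within 2 SD, cut at about -4.2 in these data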;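 note: channel flux triggered by added potassium and thallium sulfate stimulus; B-score of peak minus minimum fluorescence over baseline after thallium stimulus; more negative B-score means stronger Kir2.1 block with less thallium influx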
# Target sequence (P35561 whole entry, looked up): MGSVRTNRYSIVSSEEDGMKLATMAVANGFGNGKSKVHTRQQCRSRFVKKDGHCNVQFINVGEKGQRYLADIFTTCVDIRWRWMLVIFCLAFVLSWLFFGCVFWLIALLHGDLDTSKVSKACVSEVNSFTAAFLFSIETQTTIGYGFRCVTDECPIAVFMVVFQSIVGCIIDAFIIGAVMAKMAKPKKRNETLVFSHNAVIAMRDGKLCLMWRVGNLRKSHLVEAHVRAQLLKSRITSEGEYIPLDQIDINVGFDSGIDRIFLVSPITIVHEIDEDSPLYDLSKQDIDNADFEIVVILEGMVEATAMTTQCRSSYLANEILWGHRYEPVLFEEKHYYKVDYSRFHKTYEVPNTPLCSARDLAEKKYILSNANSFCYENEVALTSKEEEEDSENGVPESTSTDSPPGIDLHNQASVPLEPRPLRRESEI
# KCNK3 inh conf: retest of human KCNK3 channel inhibitors, confirmation, CHO cells, FluxOR thallium flux, triplicate. AID 651638, 2012. actives 99% (n = 2,400). ratio percent of control, % at 10 µM. FluxOR fluorescence; 0% buffer, 100% carvedilol maximal block. shares compounds with KCNK3 inh;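 active = ratio percent of control, averaged over triplicates, above buffer control mean plus 5 SD, cut at about 64% in these data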;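 note: ratio is the fluorescence rise from min to max over baseline after thallium stimulus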
# KCNK3 uninduced: thallium flux inhibition in non-induced cells, primary screen, counter-screen for KCNK3 inhibitor project, cell-based, non-induced KCNK3 line, FluxOR thallium, triplicate; shares compounds with KCNK3 inh; thallium flux ratio (lower = more inhibition) at 10 µM; AID 651747, 2012; actives 40% (n = 2,400); non-induced KCNK3 parental cells; active compounds read low;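 active = thallium flux ratio, averaged over three wells, more than 5 SD below the buffer control mean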;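 note: host cells are CHO cells without KCNK3 induction; ratio is peak minus trough fluorescence over baseline then normalized to buffer controls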
# Starred values were filed as active, the others as inactive; i = inactive; . = no result given. Shown are actives, neighbours in structure and some others; about 3.8% of the full set was active somewhere.
SMILES,KCNK3 inh,KCNQ1 pot,hERG rescue,KCNQ1 block,KCNK9 inh,Kir21 inh,KCNK3 inh conf,KCNK3 uninduced
CCCc1ccc2oc(C(=O)N(Cc3nccn3C)C(C)C)c(C)c2c1,-11*,i,-7,i,i,0.02,113*,i
Cc1noc(-c2ccccc2)c1NC(=O)Nc1ccc(Cl)cc1,-11*,i,-9,i,i,1.1,106*,i
O=C(Nc1ccc2nc(SCc3ccc(Cl)cc3)sc2c1)c1ccccc1C(=O)N1CCOCC1,-8.7*,i,-23,6*,i,0.08,97*,i
CCCOc1ccc(N2C(=O)CC(N(CCc3ccc(OC)cc3)C(=O)c3ccccc3)C2=O)cc1 (stereo not drawn),i,i,-12,i,i,-1.1,.,.
CSc1ccccc1C(=O)N(C)C(c1ccccc1)c1ccccc1,-9.1*,i,-13,i,i,-2.3,108*,i
COc1ccc(-c2nn(C)c3sc(C(=O)NCc4ccco4)cc23)cc1OC,i,i,-1,i,i,0.64,.,.
CC1(CCCN2C(=O)c3ccccc3C2=O)OCCO1,i,i,-4,i,i,-0.53,.,.
Cc1c(C(=O)OCC(=O)NCCN2C(=O)CSC2=O)cccc1[N+](=O)[O-],i,.,.,.,.,.,.,.
COc1c(C)cc(Br)cc1C(=O)Nc1ccc(Cc2ccncc2)cc1,-9.7*,i,-21,i,i,0.07,117*,i
O=C(NCc1ccco1)c1cccc(S(=O)(=O)N2CCc3ccccc32)c1,i,i,-7,i,i,-0.7,.,.
COC(=O)C1(CC2CC(c3ccc(Cl)cc3)=NO2)CCN(C(=O)OC(C)(C)C)CC1 (stereo not drawn),i,i,-9,i,i,1.3,.,.
CCOc1ccccc1N1CC(O)=C(c2nc3ccccc3s2)C1=N,i,i,-10,i,i,1.1,.,.
CCn1c(=O)c(C(=O)NCc2ccc(F)cc2)c(O)c2ccccc21,i,i,-7,i,i,-0.64,.,.
COc1cc(CC(=O)N(C)CC(=O)Nc2ccc(Cl)c(C(F)(F)F)c2)cc(OC)c1OC,-9.2*,i,-8,i,i,0.56,113*,i
Cc1cccc(C(=O)c2cnc3ccccc3c2-c2ccccc2)c1,-11*,i,-19,i,-6.7*,-0.46,129*,0.14*
O=C(CSc1nnc(NC(=O)c2ccccc2F)s1)NCC1CCCO1 (stereo not drawn),-8.8*,i,-9,i,i,0.28,86*,i
O=C(NNC(=O)c1cc(-c2ccccc2)nc2ccccc12)Nc1cccc(Cl)c1,-9.9*,i,-22,13*,i,1.2,115*,i
Nc1nc2c(s1)COc1ccccc1-2,i,i,-5,i,i,-0.19,.,.
COc1ccc(Cl)cc1C(=O)NCCCSc1ccccc1,-9.2*,i,-7,i,i,-0.32,112*,0.16*
COc1ccc(C2=NS(=O)(=O)N(C)C(C(=O)Nc3cc(C)ccc3O)=C2)cc1OC,-9.2*,i,-35,9*,i,0.28,95*,i
O=C(CCNC(=O)c1ccc(Cl)cc1)Nc1cccc(S(=O)(=O)N2CCCCCC2)c1,i,i,-16,i,i,2.5,.,.
Cc1oc(-c2cccc3ccccc23)nc1CN1CCN(c2ncnc3ccccc23)CC1,-9.7*,i,-16,i,i,1.3,112*,i

# Screening data (PubChem)
